Bioassay records from PubChem BioAssay.
Most compounds without a hit are left out; they make up all but 2% or so of the library.
TCR-CD3 inh – inhibitors of human TCR-CD3 interaction, primary screen, biochemical, fluorescence, TAMRA-labeled TCR probe. T-cell receptor (TCR). inhibition, % at 9.4 µM. 0.37% of 360,000 active. AID 651800, 2012; in the data active = inhibition above about 19%;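 note: recombinant mutant TCR 2C K166C tagged with TAMRA read by polarization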
UHRF1 MBD2 ctr – UHRF1 methylated DNA binding inhibitors, primary screen, counter-screen for MBD2 inhibitor project, biochemical, TR-FRET, human UHRF1, single concentration; E3 ubiquitin-protein ligase UHRF1 (Homo sapiens), Q96T88; inhibition, % at 4.4 µM; UHRF1 binding to methylated oligo; 0.75% of 370,000 active; in the data active = inhibition above about 21%;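 note: UHRF1 SRA domain binding a hemimethylated CpG hairpin DNA probe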
ARFGAP1 inhibitor – inhibitors of rat ARFGAP1 GAP activity, primary screen, biochemical, fluorescence polarization, GDP tracer | Arfgap1-stimulated ARF1 GTP hydrolysis, GDP FP detection | inhibition, % at 16.5 µM | 0.26% of 360,000 active | AID 651572, 2012;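 active = inhibition above a per-plate limit, mean inhibition of low control wells plus 3 SD, cut at about 25% in these data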
Target sequence (Q62848 1-136 limits assumed): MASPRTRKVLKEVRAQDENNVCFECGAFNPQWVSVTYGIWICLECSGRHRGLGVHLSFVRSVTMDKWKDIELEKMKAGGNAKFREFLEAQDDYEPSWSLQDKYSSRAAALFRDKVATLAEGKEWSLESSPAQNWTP
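Assay system: purified rat His6-Arfgap1 residues 1-136 (GAP domain); Reagent: human Δ17 ARF1 bound to GTP; Dosing: 16.5 µM single point, 1.26% DMSO; Times: GTP hydrolysis reaction 2 h at 25 °C; Signal: FP, GDP Alexa 633 tracer displaced from anti-GDP antibody, 620/688 nm; Measure: % inhibition from polarization.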
LEDGF integ inh – blockers of LEDGF/p75-dependent integrase strand transfer – biochemical, TR-FRET, high throughput, primary screen. inhibition, % at 3.7 µM. 0.64% of 370,000 active. TR-FRET IN-LEDGF/p75 DNA integration, Eu/Cy5;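 active = inhibition above the screen-wide mean plus 3 SD, cut at about 13% in these data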;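 note: signal is the Cy5 over europium emission ratio at 671 and 618 nm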
ASAP1 GAP inh – inhibitors of human ASAP1 ArfGAP activity, primary screen, biochemical, fluorescence polarization; Arf-GAP with SH3 domain, ANK repeat and PH domain-containing protein 1 (Homo sapiens), …; ASAP1-stimulated ARF1 GTP hydrolysis, GDP FP detection; inhibition, % at 16.5 µM; 0.19% of 360,000 active; in the data active = inhibition above about 25%
MBD2 inh – inhibitors of MBD2 binding to methylated DNA, primary screen, biochemical, TR-FRET, DNA-binding domain, human. Methyl-CpG-binding domain protein 2 (Homo sapiens), Q9UBB5. AID 686964, 2013. MBD2 binding to methylated oligonucleotide. inhibition, % at 4.4 µM. 0.31% of 370,000 active; in the data active = inhibition above about 13%
ASAP1 inh confirm – ASAP1 GAP activity inhibitors, confirmation, biochemical, fluorescence polarization, human, triplicate | shares compounds with ASAP1 GAP inh | ASAP1-stimulated Arf1 GTPase, GDP fluorescence polarization | inhibition, % at 16.5 µM | 37% of 620 active | AID 624431, 2012;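 active = mean inhibition over triplicates exceeds the hit threshold derived for the earlier primary screening run, cut at about 25% in these data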
ARFGAP1 inh conf – ARFGAP1 inhibitor hit confirmation, biochemical, fluorescence polarization, triplicate. shares compounds with ARFGAP1 inhibitor. 30% of 890 active. inhibition, % at 16.5 µM. ARFGAP1-stimulated ARF1 GTP hydrolysis, GDP tracer FP;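 active = average inhibition over triplicates above the hit cutoff set in the earlier primary screen, cut at about 25% in these data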
Target sequence (Q62848 whole entry, looked up): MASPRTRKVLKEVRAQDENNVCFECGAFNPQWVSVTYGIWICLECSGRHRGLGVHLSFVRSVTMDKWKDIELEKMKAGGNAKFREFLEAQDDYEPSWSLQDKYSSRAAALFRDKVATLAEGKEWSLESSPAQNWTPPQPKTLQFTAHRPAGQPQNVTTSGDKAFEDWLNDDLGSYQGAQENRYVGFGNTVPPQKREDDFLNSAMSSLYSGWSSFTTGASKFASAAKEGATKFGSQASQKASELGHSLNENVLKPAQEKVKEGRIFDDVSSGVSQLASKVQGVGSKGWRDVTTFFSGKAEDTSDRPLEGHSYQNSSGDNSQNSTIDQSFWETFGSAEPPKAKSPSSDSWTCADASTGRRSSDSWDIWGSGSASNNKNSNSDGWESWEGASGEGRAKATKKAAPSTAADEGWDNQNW
Of the large screens only hits and unclear results are named; the others gave an inactive call (follow-up assays come after a bar, where shown).

CS(=O)(=O)Nc1ccc(-c2ccc(/C=C3\SC(N)=NC3=O)o2)cc1	ASAP1 GAP inh 30 | ASAP1 inh confirm 62
COc1ccc(/C=N/NC(=O)c2cc3c(ccc4ccccc43)o2)cc1OC	ARFGAP1 inhibitor 76, ASAP1 GAP inh 102 | ASAP1 inh confirm 115 | ARFGAP1 inh conf 82
Cc1ccc(NC(=O)CSc2ncccc2C(=O)Oc2cccc([N+](=O)[O-])c2)cc1Cl	ASAP1 GAP inh 44 | ASAP1 inh confirm 39
CCN(CC)c1nc(N)c2c(N)nc(OC)cc2c1C#N	ASAP1 GAP inh 34 | ASAP1 inh confirm inactive
O=C(NCCO)c1ccc(Cl)c(Cl)c1	none
CCCCN1CCN(C(=O)C2CCCN(C(=O)c3ccc4c(c3)NC(=O)CS4)C2)CC1 (configuration not stated)	none (no result: TCR-CD3 inh, ARFGAP1 inhibitor, ASAP1 GAP inh)
COc1ccc(/C=N\NC(=O)c2cc3c(ccc4ccccc43)o2)cc1O	ARFGAP1 inhibitor 28, ASAP1 GAP inh 72 | ASAP1 inh confirm 96 | ARFGAP1 inh conf 76
COC(=O)[C@]12C[C@H](CC(=O)NCc3cccc4ccccc34)C(=O)N(Cc3ccco3)C1=C[C@H](C(C)C)O[C@@H]2C1CC1	none (no result: TCR-CD3 inh, ARFGAP1 inhibitor, ASAP1 GAP inh)
O=C(Nc1ccc(N2CCCC2)cc1)c1cc2ccccc2o1	ARFGAP1 inhibitor 77, ASAP1 GAP inh 43 | ASAP1 inh confirm 146 | ARFGAP1 inh conf inactive
CC(C)NC(=O)Nc1ccc2c(c1)C(=O)N([C@H](C)CO)C[C@H](C)[C@@H](CN(C)S(=O)(=O)c1ccccc1)O2	none
CC[n+]1ccc(/C=C/c2ccc(N(C)C)cc2)c2ccccc21	ARFGAP1 inhibitor 37, ASAP1 GAP inh 43 | ASAP1 inh confirm 53 | ARFGAP1 inh conf 50
FC(F)(F)c1cc(CCN2C(=S)NC[C@@H]2Cc2ccccc2)cc(C(F)(F)F)c1	none
O=C(N/N=C/C=C\c1ccco1)c1cccnc1	none
N#CC1=C(c2ccc(-c3ccccc3)cc2)COC1=O	ASAP1 GAP inh 29 | ASAP1 inh confirm 41
Cc1ccc(S(=O)(=O)N2CCOCC2)cc1NC(=O)CSc1nc2ccccc2c(=O)n1Cc1ccccc1	none
C[C@@H]1CCN(C2CC2)S(=O)(=O)c2ccc(N3CC[C@@H](N(C)C)C3)cc2O1	none (no result: TCR-CD3 inh, ARFGAP1 inhibitor, ASAP1 GAP inh)
O=S(=O)(c1ccc(Cl)s1)N1CCC(c2cn3ccccc3n2)CC1	none (no result: TCR-CD3 inh, ARFGAP1 inhibitor, ASAP1 GAP inh)
COC(=O)C1=C(C)N(Cc2cccc(C(F)(F)F)c2)C(=NCc2ccc(C(F)(F)F)cc2)NC1c1ccc(F)cc1 (configuration not stated)	none
COC(=O)c1cc(-c2cccc(C#N)c2)c(=O)n2c1CCC2	none (no result: TCR-CD3 inh, ARFGAP1 inhibitor, ASAP1 GAP inh)
COc1ccc(C(=O)Nc2ccc(Cl)cc2C(=O)NCc2ccco2)cc1	ASAP1 GAP inh 27 | ASAP1 inh confirm inactive
O=C(C1CCC(CNS(=O)(=O)c2ccccc2)CC1)N1CCCCC1 (configuration not stated)	ASAP1 GAP inh 28 | ASAP1 inh confirm inactive
CC(C)C[C@@H]1CN(CCCC[C@H]2CNC(=O)C(=O)N2CCC2CCCCC2)C(=O)C(=O)N1CCc1ccc(O)cc1	none
OCC[C@@H]1C[C@H](O)[C@@H](O)[C@@]2(OCc3cc(Cl)ccc32)O1	ASAP1 GAP inh 25 | ASAP1 inh confirm inactive
CCc1cc(=O)oc2cc(OC(C)C(=O)O)c(Cl)cc12 (configuration not stated)	ASAP1 GAP inh 27 | ASAP1 inh confirm inactive
COc1cccc(-c2cnc3c(NC=O)cc(-c4ccc(N5CCN(C)CC5)cc4)cn23)c1	ASAP1 GAP inh 36 | ASAP1 inh confirm 76
CCC(C)(C)NC(=O)C(c1ccc(OC)cc1)N(C(=O)CCC(=O)Nc1cc(C)on1)c1ccccc1OC (configuration not stated)	ASAP1 GAP inh 27 | ASAP1 inh confirm inactive
COc1ccc(Cl)cc1NC(=O)COC(=O)c1cc(C)oc1C	ASAP1 GAP inh 25 | ASAP1 inh confirm inactive
O=C(COC(=O)C1CC2CCCC(C1)C2=O)NC1CCCCC1 (configuration not stated)	ASAP1 GAP inh 26 | ASAP1 inh confirm inactive
O=C(Nc1ccc(-c2cc3ccccc3oc2=O)c(Cl)c1)c1cccnc1	ARFGAP1 inhibitor 62, ASAP1 GAP inh 46 | ASAP1 inh confirm 59 | ARFGAP1 inh conf 82
CCCCCCCCNS(=O)(=O)CCNCCc1ccccc1	none
CC(C)(C)c1ccc(C(=O)Nc2cc(Cl)c(F)cc2C(=O)O)cc1	none (no result: TCR-CD3 inh, ARFGAP1 inhibitor, ASAP1 GAP inh)
O=C(OC12CCCN(C1)/C(=C/c1ccncc1)C2)c1ccc(Cl)cc1 (configuration not stated)	none (no result: TCR-CD3 inh, ARFGAP1 inhibitor, ASAP1 GAP inh)
COCCn1c(=NC(=O)c2ccc(S(=O)(=O)N3CCc4ccccc4C3)cc2)sc2cc(S(N)(=O)=O)ccc21	none
O=C(CSc1nnnn1-c1ccccc1)Nc1nsc(-c2ccc(Cl)cc2)n1	ARFGAP1 inhibitor 44, ASAP1 GAP inh 26 | ASAP1 inh confirm 45 | ARFGAP1 inh conf 58
N#C/C(=C\c1cccn1S(=O)(=O)c1cccc([N+](=O)[O-])c1)S(=O)(=O)c1ccc(F)cc1	none
Cc1cccc(NC(=O)Cn2cnc3c(oc4ccccc43)c2=O)c1C	ARFGAP1 inhibitor 29, ASAP1 GAP inh 33 | ASAP1 inh confirm 49 | ARFGAP1 inh conf 59
CC(=O)Nc1ccc(NC(=O)CSc2cn(CC(=O)N3CCOCC3)c3ccccc23)cc1	none
Clc1ccc(-c2nc3ccc(Br)cn3c2Cc2ccccc2)cc1	none
O=C1[C@@H]2CSCN2C(=O)CN1Cc1c(F)cccc1Cl	ASAP1 GAP inh 26 | ASAP1 inh confirm inactive
COc1ccc(CCN2CC(C(=O)NCCN3CCOC3=O)CCC2=O)cc1 (configuration not stated)	none
CCOc1ccc(CCNC(=O)CN2C(=O)NC(CCSC)C2=O)cc1OCC (configuration not stated)	ASAP1 GAP inh 28 | ASAP1 inh confirm inactive
